The source made the active and inactive calls. No cut-off for these calls is given here.
Legend:
Plasmodium falciparum [1] = assay: Ratio of compound IC50 to chloroquine IC50 for chloroquine-resistant Plasmodium falciparum 7G8; format: functional
[2] = Therapeutic index, ratio of IC50 for mice (Mus musculus) spleen lymphocytes to IC50 for chloroquine-resistant Plasmodium falciparum Dd2; format: tissue-based; conditions: read-out: Ratio IC50
Plasmodium falciparum [3] = assay: Ratio of compound IC50 to chloroquine IC50 for chloroquine-resistant Plasmodium falciparum Dd2; format: functional
Plasmodium falciparum [4] = assay: Ratio of compound IC50 to chloroquine IC50 for chloroquine-sensitive Plasmodium falciparum D6; format: functional
[5] = Inhibition of beta-hematin formation after 24 hrs; format: functional
How it was run: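 40 µM heme in 0.67 M sodium acetate pH 4.8 with 0.0005 g/L Tween20, compound at 0–1000 µM. Incubated 24 h at 37 °C in the dark, then read at 415/630 nm. IC50 taken as (Dmax − Dinitial)/2. Duplicate assays, run twice.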

Plasmodium berghei [6] = assay: Antiplasmodial activity against Plasmodium berghei infected in NMRI mice (Mus musculus) assessed as parasitaemia level at 44 mg/kg, perorally administered as 4 consecutive doses measured after 4 days post last dose relative to control; format: functional; conditions: route oral
Plasmodium berghei [7] = assay: Antiplasmodial activity against Plasmodium berghei infected in NMRI mice (Mus musculus) assessed as survival rate at 44 mg/kg, perorally administered as 4 consecutive doses measured post last dose; format: functional; conditions: route oral
How it was run: (§1)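 P. berghei blood diluted in saline to 10^8 parasitized erythrocytes/mL; 0.2 mL given i.v. to groups of 3 female NMRI mice (controls 5). Compounds dosed at 10 ml/kg either once on day 1 (oral gavage or subcutaneous) or orally at 4, 24, 48, 72 h post-infection. Parasitemia read by FACS on 100,000 RBCs from tail blood on day 3 (single dose) or day 4 (quadruple dose). Activity = % reduction versus control mean. Survival monitored to 30 days.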

Heme = assay: Binding affinity to heme after 4 hrs by equilibrium binding assay
How it was run: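 Heme stock in NaOH, diluted to 5 µM in 100 mM phosphate buffer pH 5.7 and equilibrated 4 h. Optical titration by successive addition of compound, with pH held within ±0.05. Apparent dissociation constants from nonlinear least-squares fitting, assuming 2:1 heme:drug stoichiometry.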

Plasmodium berghei [8] = assay: Antiplasmodial activity against Plasmodium berghei infected in NMRI mice (Mus musculus) assessed as parasitaemia level at 30 mg/kg, subcutaneously after 3 days relative to control; format: functional; conditions: route subcutaneous; how it was run: as §1
Plasmodium berghei [9] = assay: Antiplasmodial activity against Plasmodium berghei infected in NMRI mice (Mus musculus) assessed as survival rate at 30 mg/kg, perorally administered as 4 consecutive doses measured post last dose; format: functional; conditions: route oral; how it was run: as §1
Plasmodium berghei [10] = assay: Antiplasmodial activity against Plasmodium berghei infected in NMRI mice (Mus musculus) assessed as parasitaemia level at 30 mg/kg, perorally administered as single dose measured after 3 days relative to control; format: functional; conditions: route oral; how it was run: as §1
Plasmodium berghei [11] = assay: Antiplasmodial activity against Plasmodium berghei infected in NMRI mice (Mus musculus) assessed as survival rate at 30 mg/kg, subcutaneously administered as single dose; format: functional; conditions: route subcutaneous; how it was run: as §1
Plasmodium berghei [12] = assay: Antiplasmodial activity against Plasmodium berghei infected in NMRI mice (Mus musculus) assessed as survival rate at 30 mg/kg, perorally administered as single dose; format: functional; conditions: route oral; how it was run: as §1
Plasmodium berghei [13] = assay: Antiplasmodial activity against Plasmodium berghei infected in NMRI mice (Mus musculus) assessed as parasitaemia level at 30 mg/kg, perorally administered as 4 consecutive doses measured after 3 days post last dose relative to control; format: functional; conditions: route oral; how it was run: as §1
[14] = Solubility of the compound; format: physicochemical
Plasmodium falciparum [15] = assay: Antiplasmodial activity against chloroquine-resistant Plasmodium falciparum Dd2 early trophozoites infected in NMRI mice (Mus musculus) RBC assessed as inhibition of hemozoin formation at 100 nM after 24 hrs by microscopic analysis; format: functional, organism-based
How it was run: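 D6 and Dd2 cultures synchronized to ring stage with 5% sorbitol, suspended at 1% hematocrit and exposed to drug (from 1 mM stock) for 24 h at 37 °C under 5% O2/5% CO2/90% N2. Giemsa-stained smears examined by microscopy for hemozoin, parasitemia and parasite morphology.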

[16] = Drug level in NMRI mice (Mus musculus) erythrocytes infected with chloroquine-sensitive Plasmodium falciparum D6 after 1 hr; format: ADME, cell-based; conditions: erythrocyte
How it was run: (§2)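 Sorbitol-synchronized mature trophozoites (about 10% parasitemia) in 5 mL complete medium, drug at about 5 µM initial medium concentration. Medium sampled over time and analyzed by C18 HPLC. NH4Cl (10 mM) added 10 min before sampling to release accumulated drug; uptake is the difference from the 1 h level. DV concentration assumes 6 × 10^7 PRBCs and a 4 fL DV. Accumulation ratio is DV/medium concentration.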

Plasmodium falciparum [17] = assay: Antiplasmodial activity against synchronized chloroquine-sensitive Plasmodium falciparum D6 infected in NMRI mice (Mus musculus) RBC assessed as inhibition of hemozoin formation at 1000 nM after 24 hrs by colorimetric analysis; format: functional, organism-based
How it was run: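 D6 cultures synchronized with sorbitol, held at 1% hematocrit, drug-treated 24 h at 37 °C. Parasites freeze-thawed, then lysed 30 min at 37 °C in saponin/Triton X-100 buffer. Hemozoin pelleted at 215,000 g, washed with acetone and PBS, dissolved 2 h in 0.2 N NaOH. Heme read at A400 (ε 91,000 cm-1M-1) and expressed per parasitized erythrocyte. A 0 h culture gave the baseline.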

Plasmodium falciparum [18] = assay: Antiplasmodial activity against synchronized chloroquine-resistant Plasmodium falciparum Dd2 infected in NMRI mice (Mus musculus) RBC assessed as inhibition of hemozoin formation at 1000 nM after 24 hrs by colorimetric analysis; format: functional, organism-based
How it was run: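 Sorbitol-synchronized D6 and Dd2 cultures at 1% hematocrit were drug-treated for 24 h at 37 °C. Parasites were freed by freeze-thaw and saponin/Triton lysis buffer (37 °C, 30 min). Hemozoin was pelleted at 215,000 g, washed with acetone and PBS, then dissolved in 0.2 N NaOH. Heme was quantified by A400 (ε 91,000 cm-1M-1) per parasitized erythrocyte. Baseline was taken from 0 h culture.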

[19] = Drug level in erythrocytes infected with chloroquine-resistant Plasmodium falciparum Dd2 after 1 hr; conditions: erythrocyte
Plasmodium falciparum [20] = assay: Antiplasmodial activity against chloroquine-sensitive Plasmodium falciparum D6 early trophozoites infected in NMRI mice (Mus musculus) RBC assessed as inhibition of hemozoin formation at 100 nM after 24 hrs by microscopic analysis; format: functional, organism-based
How it was run: (§3)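 Ring-stage D6 parasites synchronized with 5% sorbitol, suspended at 1% hematocrit and drug added from 1 mM stock. Incubated 24 h at 37 °C under 5% O2/5% CO2/90% N2 alongside a no-drug control. Giemsa-stained smears were used for parasitemia and for microscopic examination of hemozoin and parasite morphology.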

[21] = Drug level in chloroquine-sensitive Plasmodium falciparum D6 digestive vacuole after 1 hr; format: ADME; conditions: plasmodium falciparum d6, 1 h; how it was run: as §2
Plasmodium falciparum [22] = assay: Inhibition of hemozoin formation in early trophozoites of chloroquine-sensitive Plasmodium falciparum D6 infected in RBC assessed as enlarged digestive vacuole at 100 nM after 24 hrs by microscopic analysis; format: functional, organism-based; how it was run: as §3
[23] = Drug level in chloroquine-sensitive Plasmodium falciparum D6 digestive vacuole assessed as ratio of drug level in vacuole to medium at 5 uM after 1 hr; format: ADME; conditions: plasmodium falciparum d6, 1 h; how it was run: as §2
[24] = Drug level in chloroquine-sensitive Plasmodium falciparum Dd2 digestive vacuole assessed as ratio of drug level in vacuole to medium at 5 uM after 1 hr; format: ADME; conditions: plasmodium falciparum dd2, 1 h, in the assay text read “chloroquine-resistant” for “chloroquine-sensitive”; how it was run: as §2

Compound | Ratio IC50 (Plasmodium falciparum [1]) | selectivity ratio [2] | Ratio IC50 (Plasmodium falciparum [3]) | Ratio IC50 (Plasmodium falciparum [4]) | IC50 [5] [µM] | Kd (Heme) [µM] | also measured
Clc1ccc2c(NCCCN3CCN(CC(c4ccccc4)c4ccccc4)CC3)ccnc2c1 | 3.4 | 6970 | 3.3 | 0.5 |  |  | 
Clc1ccc2c(NCCN3CCC(NC(c4ccccn4)c4ccccn4)CC3)ccnc2c1 | 7.4 | 7310 | 3.9 | 1.1 | 2 | 1 | Activity (Plasmodium berghei [6]): >99.9%; Survival (Plasmodium berghei [7]): >30 days
Clc1ccc2c(NCCCN3CCNCC3)ccnc2c1 |  | 3380 | 6.8 | 4.3 |  |  | 
Fc1ccc(C(c2ccc(F)cc2)N2CCN(CCCNc3ccnc4cc(Cl)ccc34)CC2)cc1 | 34 | 1710 | 2.4 | 2 |  |  | 
Clc1ccc2c(NCCCN3CCN(C4C5CC6CC(C5)CC4C6)CC3)ccnc2c1 (stereo unspecified) | 10 | 69400 | 1.8 | 0.8 | 14 | 2.5 | 
Clc1ccc2c(NCCCN3CCCN(C4c5ccccc5-c5ccccc54)CC3)ccnc2c1 | 56 | 167 | 15 | 21 |  |  | 
OCCN1CCN(C(c2ccccc2)c2ccccc2)CC1 | >2500 | > 50 | >2500 | >2500 |  |  | 
Clc1ccc(C(c2ccccc2)N2CCN(CCNc3ccnc4cc(Cl)ccc34)CC2)cc1 (stereo unspecified) | 10 | 700 | 2 | 2.6 |  |  | 
Clc1ccc(C(c2ccccc2)N2CCCN(CCCNc3ccnc4cc(Cl)ccc34)CC2)cc1 (stereo unspecified) | 22 | 158 | 5.7 | 6.6 |  |  | 
Clc1ccc2c(NCCCN3CCN(C(c4ccccc4)c4ccccc4)CC3)ccnc2c1 | 11 | 423 | 2.6 | 1.9 | 3.5 | 3 | 
Clc1ccc2c(NCCN3CCCN(C4c5ccccc5-c5ccccc54)CC3)ccnc2c1 | 41 | 260 | 9.6 | 9.2 |  |  | 
Clc1ccc(C(c2ccccc2)N2CCN(CCCNc3ccnc4cc(Cl)ccc34)CC2)cc1 (stereo unspecified) | 12 | 229 | 3.5 | 3.2 |  |  | 
CN(CCCN1c2ccccc2CCc2ccccc21)CCNc1ccnc2cc(Cl)ccc12 | 21 | 269 | 5.2 | 3.6 | 10 | 7.3 | 
Clc1ccc2c(NCCN3CCN(C(c4ccccc4)c4ccccc4)CC3)ccnc2c1 | 4.3 | 528 | 3.6 | 1 | 2.5 | 3.3 | Activity (Plasmodium berghei [8]): <40%; Survival (Plasmodium berghei [9]): 16 days; Activity (Plasmodium berghei [10]): >99.9%; Survival (Plasmodium berghei [11]): 3 days; Survival (Plasmodium berghei [12]): 8 days; Activity (Plasmodium berghei [13]): >99.9%
Clc1ccc2c(NCCCN3CCN(C(c4ccccc4)(c4ccccc4)c4ccccc4)CC3)ccnc2c1 | 10 | 13600 | 4.2 | 2 |  | 5.4 | solubility [14]: Insoluble; Activity (Plasmodium berghei [8]): <40%; Survival (Plasmodium berghei [9]): 20 days; Activity (Plasmodium berghei [10]): 99.7%; Survival (Plasmodium berghei [11]): 3 days; Survival (Plasmodium berghei [12]): 7 days; Activity (Plasmodium berghei [13]): >99.9%
Clc1ccc2c(NCCCCN3CCN(C(c4ccccc4)c4ccccc4)CC3)ccnc2c1 | 7.2 | 846 | 1.3 | 1.3 |  |  | 
CCN(CC)CCCC(C)Nc1ccnc2cc(Cl)ccc12 (stereo unspecified) [CHLOROQUINE] |  |  |  |  |  |  | inhibition (Plasmodium falciparum [15]): inactive; Drug uptake [16]: 0.7 ×10⁻⁸ mol; Survival (Plasmodium berghei [9]): 23 days; Survival (Plasmodium berghei [11]): 10 days; inhibition (Plasmodium falciparum [17]): Active; Survival (Plasmodium berghei [12]): 9 days; inhibition (Plasmodium falciparum [18]): Active; Drug uptake [19]: 0.5 ×10⁻⁸ mol; inhibition (Plasmodium falciparum [20]): inactive
Clc1ccc2c(NCCCN3CCCN(C(c4ccccc4)c4ccccc4)CC3)ccnc2c1 | 15 | 171 | 4.1 | 4.8 |  |  | 
CN(CCCNc1ccnc2cc(Cl)ccc12)CCCN1c2ccccc2CCc2ccccc21 | 4 | 132 | 5.3 | 2.9 | 9 | 8.6 | Drug uptake [21]: 65000 µM; Drug uptake [16]: 1.6 ×10⁻⁸ mol; inhibition (Plasmodium falciparum [22]): Active; Ratio [23]: 32000; Activity (Plasmodium berghei [8]): 92%; Survival (Plasmodium berghei [9]): 8 days; Activity (Plasmodium berghei [10]): <40%; Survival (Plasmodium berghei [11]): 7 days; Survival (Plasmodium berghei [12]): 3 days; Activity (Plasmodium berghei [13]): 96%; Drug uptake [19]: 1.8 ×10⁻⁸ mol; Ratio [24]: 38000; inhibition (Plasmodium falciparum [20]): inactive

From ChEMBL document CHEMBL1250478 (J Med Chem, 2010)
